Source: ChEMBL document CHEMBL3734660, “Inhibitory effect of cytotoxic stilbenes related to resveratrol on the expression of the VEGF, hTERT and c-Myc genes” (Eur J Med Chem, 2015)
≈ marks a conversion by molar mass, not a printed value.

How the values were obtained:
[1] = Selectivity ratio of IC50 for HEK293 cells to IC50 for human MCF7 cells; assay type: ADME, cell-based; details: HEK293 cells versus MCF7 cells, read-out: Ratio IC50
MCF7 = assay: Cytotoxicity against human MCF7 cells assessed inhibition of cell proliferation after 3 days by MTT assay; details: MCF7, 72 h
HEK293 = assay: Cytotoxicity against HEK293 cells assessed inhibition of cell proliferation after 3 days by MTT assay; details: Homo sapiens, HEK293, 72 h
HT-29 [2] = assay: Cytotoxicity against human HT-29 cells assessed inhibition of cell proliferation after 3 days by MTT assay; details: HT-29, 72 h
[3] = Selectivity ratio of IC50 for HEK293 cells to IC50 for human HT-29 cells; assay type: ADME, cell-based; details: HEK293 cells versus HT-29 cells, read-out: Ratio IC50
HT-29 [4] = assay: Down regulation of c-Myc gene expression in human HT-29 cells at 10 ug/mL after 48 hrs by RT-qPCR analysis relative to control; assay type: functional
Procedure, shortened: (§1)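 HT-29 or MCF-7 cells grown to 70–80% confluence, serum-starved 24 h, then exposed to compound in DMSO for 48 h; DMSO-only control. Total RNA extracted and transcript measured by RT-qPCR, normalized to β-actin and expressed as percentage of control. At least three measurements; mean ± SEM; one-sample t-test.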

HT-29 [5] = assay: Down regulation of VEGF gene expression in human HT-29 cells at 10 ug/mL after 48 hrs by RT-qPCR analysis relative to control; assay type: functional; procedure, shortened: as §1
HT-29 [6] = assay: Down regulation of hTERT gene expression in human HT-29 cells at 10 ug/mL after 48 hrs by RT-qPCR analysis relative to control; assay type: functional; procedure, shortened: as §1
HT-29 [7] = assay: Inhibition of VEGF protein secretion in human HT-29 cells at 10 ug/mL after 72 hrs by ELISA relative to control; assay type: functional; parameters: scale not given: the % may be the effect or the level left

Row | SMILES | selectivity ratio [1] | IC50 (MCF7) [µg/mL] | IC50 (HEK293) [µg/mL] | IC50 (HT-29 [2]) [µg/mL] | selectivity ratio [3] | Activity (HT-29 [4]) [%] | Activity (HT-29 [5]) [%] | Activity (HT-29 [6]) [%] | Activity (HT-29 [7]) [%]
1 | Oc1ccc(/C=C/c2ccc(O)cc2)cc1 [TRANS-4,4'-DIHYDROXYSTILBENE] | 0.2 | 6.8 (≈ 32 µM) | 1.2 (≈ 5.65 µM) | > 100 | < 0.1 |  |  |  | 
2 | Nc1cccc(/C=C/c2ccccc2O)c1 | 3.9 | 24.7 (≈ 117 µM) | 96 (≈ 454 µM) | 30.4 (≈ 144 µM) | 3.2 | 37 | 38 | 52 | 76
3 | COc1cccc(/C=C/c2ccc(N)cc2)c1 | 0.3 | 52 (≈ 231 µM) | 18 (≈ 79.9 µM) | 16.1 (≈ 71.5 µM) | 1.1 | 74 | 100 | 81 | 74
4 | Nc1ccccc1/C=C/c1cccc(O)c1 | 1.2 | 17 (≈ 80.5 µM) | 20 (≈ 94.7 µM) | 30 (≈ 142 µM) | 0.7 |  |  |  | 
5 | Nc1cccc(/C=C/c2cccc(O)c2)c1 | > 1.8 | 54 (≈ 256 µM) | > 100 | 43 (≈ 204 µM) | > 2.3 | 54 | 52 | 58 | 92
6 | Nc1cccc(/C=C/c2ccccc2)c1 | 6 | 14 (≈ 71.7 µM) | 84 (≈ 430 µM) | 12.9 (≈ 66.1 µM) | 6.5 | 100 | 100 | 100 | 77
7 | COc1ccc(/C=C/c2ccccc2N)cc1 | 1.4 | 0.4 (≈ 1.78 µM) | 0.6 (≈ 2.66 µM) | 73 (≈ 324 µM) | < 0.1 |  |  |  | 
8 | Nc1ccccc1/C=C/c1ccccc1 | 0.9 | 1.4 (≈ 7.17 µM) | 1.3 (≈ 6.66 µM) | 17 (≈ 87.1 µM) | 0.1 | 100 | 100 | 59 | 59
9 | Nc1ccc(/C=C/c2cccc(O)c2)cc1 | 1 | 24.8 (≈ 117 µM) | 25 (≈ 118 µM) | 42 (≈ 199 µM) | 0.6 |  |  |  | 
10 | Nc1cccc(/C=C/c2ccc(O)cc2)c1 | 1.2 | 6 (≈ 28.4 µM) | 7 (≈ 33.1 µM) | 51 (≈ 241 µM) | 0.1 |  |  |  | 
11 | Oc1cccc(/C=C/c2cccc(O)c2)c1 | 1 | 21 (≈ 98.9 µM) | 21 (≈ 98.9 µM) | 25.9 (≈ 122 µM) | 0.8 |  |  |  | 
12 | Nc1ccccc1/C=C/c1ccc(O)cc1 | < 0.1 | 79 (≈ 374 µM) | 7 (≈ 33.1 µM) | > 100 | < 0.1 |  |  |  | 
13 | Nc1ccc(/C=C/c2ccccc2)cc1 [(E)-4-STYRYLANILINE] | 0.7 | 16 (≈ 81.9 µM) | 11.4 (≈ 58.4 µM) | 4.4 (≈ 22.5 µM) | 2.6 | 46 | 24 | 65 | 78
14 | COc1cccc(/C=C/c2cccc(N)c2)c1 | 0.5 | 34 (≈ 151 µM) | 16 (≈ 71 µM) | 19.6 (≈ 87 µM) | 0.8 | 34 | 23 | 100 | 73
15 | Nc1ccc(/C=C/c2ccccc2O)cc1 | 1 | 23 (≈ 109 µM) | 21.4 (≈ 101 µM) | 37 (≈ 175 µM) | 0.6 |  |  |  | 
16 | COc1cccc(/C=C/c2ccc(O)cc2)c1 [(E)-5-METHOXY-4'-STILBENOL] | 1.1 | 21 (≈ 92.8 µM) | 24 (≈ 106 µM) | 26 (≈ 115 µM) | 0.9 |  |  |  | 
17 | CCCCCCCCCCCC(=O)Nc1cccc(/C=C/c2ccccc2)c1 | 3.3 | 3.5 (≈ 9.27 µM) | 11.6 (≈ 30.7 µM) | > 100 | < 0.1 |  |  |  | 

Row | SMILES | selectivity ratio [1] | IC50 (MCF7) [µg/mL] | IC50 (HEK293) [µg/mL] | IC50 (HT-29 [2]) [µg/mL] | selectivity ratio [3] | Activity (HT-29 [4]) [%] | Activity (HT-29 [5]) [%] | Activity (HT-29 [6]) [%] | Activity (HT-29 [7]) [%]
18 | COc1ccccc1/C=C/c1cccc(N)c1 | 1.2 | 38.7 (≈ 172 µM) | 45 (≈ 200 µM) | 25.3 (≈ 112 µM) | 1.8 | 45 | 67 | 52 | 75
19 | Oc1cccc(/C=C/c2ccccc2O)c1 | 0.9 | 20.1 (≈ 94.7 µM) | 18 (≈ 84.8 µM) | 27 (≈ 127 µM) | 0.7 |  |  |  | 
20 | COc1cccc(/C=C/c2ccccc2O)c1 | 1.1 | 18 (≈ 79.5 µM) | 20 (≈ 88.4 µM) | 26 (≈ 115 µM) | 0.8 |  |  |  | 
21 | CCCCCCCCCCCC(=O)Nc1ccccc1/C=C/c1ccccc1 | 1.3 | 12 (≈ 31.8 µM) | 16 (≈ 42.4 µM) | 2.5 (≈ 6.62 µM) | 6.4 | 45 | 37 | 53 | 79
22 | COc1ccc(/C=C/c2ccc(O)cc2)cc1 | 0.3 | 11.3 (≈ 49.9 µM) | 3.9 (≈ 17.2 µM) | 17.4 (≈ 76.9 µM) | 0.2 |  |  |  | 
23 | Nc1ccccc1/C=C/c1ccccc1O | 0.7 | 39 (≈ 185 µM) | 27 (≈ 128 µM) | 36 (≈ 170 µM) | 0.7 |  |  |  | 
24 | COc1cccc(/C=C/c2ccccc2N)c1 | < 0.1 | 6.1 (≈ 27.1 µM) | 0.5 (≈ 2.22 µM) | 21.2 (≈ 94.1 µM) | < 0.1 | 79 | 100 | 35 | 51
25 | CCCCCCCCCCCC(=O)Nc1ccc(/C=C/c2ccccc2)cc1 | 1.7 | 5.8 (≈ 15.4 µM) | 10 (≈ 26.5 µM) | > 100 | < 0.1 |  |  |  | 
26 | Oc1ccccc1/C=C/c1ccccc1O | 1.1 | 23 (≈ 108 µM) | 24.3 (≈ 114 µM) | 25 (≈ 118 µM) | 0.9 |  |  |  | 
27 | COc1ccc(/C=C/c2cccc(N)c2)cc1 | 0.5 | 23 (≈ 102 µM) | 11 (≈ 48.8 µM) | 16.3 (≈ 72.4 µM) | 0.7 | 100 | 89 | 96 | 73
28 | COc1ccccc1/C=C/c1ccc(N)cc1 | 0.3 | 3.2 (≈ 14.2 µM) | 1 (≈ 4.44 µM) | 22 (≈ 97.7 µM) | < 0.1 |  |  |  | 
29 | Oc1ccc(/C=C/c2ccccc2O)cc1 | 0.8 | 21 (≈ 98.9 µM) | 17.5 (≈ 82.5 µM) | 22 (≈ 104 µM) | 0.8 |  |  |  | 
30 | COc1ccccc1/C=C/c1ccccc1N | < 0.1 | > 100 | 2.1 (≈ 9.32 µM) | > 100 | < 0.1 |  |  |  | 
31 | COc1ccccc1/C=C/c1ccccc1O | 0.8 | 17.9 (≈ 79.1 µM) | 15 (≈ 66.3 µM) | 23 (≈ 102 µM) | 0.7 |  |  |  | 
32 | Oc1ccc(/C=C/c2cccc(O)c2)cc1 [(E)-3,4'-STILBENDIOL] | < 0.1 | 23 (≈ 108 µM) | 1.1 (≈ 5.18 µM) | 6.9 (≈ 32.5 µM) | 0.2 |  |  |  | 
33 | Nc1ccc(/C=C/c2ccc(O)cc2)cc1 | 0.4 | 2.2 (≈ 10.4 µM) | 0.8 (≈ 3.79 µM) | 30.6 (≈ 145 µM) | 0.03 |  |  |  | 
